A selection: hits, their analogues and other compounds. The true share with any hit is near 4.1%.
KCNK3 inh – human KCNK3 channel inhibition, primary screen; O14649; CHO-KCNK3 thallium flux, FluxOR fluorescence; hits give low values; B-score at 10 µM; actives 0.84% (n = 340,000);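 active = B-score under library mean minus 4 SD, starting fluorescence ratio at most library mean plus 5 SD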;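 also: more negative B-score means stronger inhibition of thallium flux through KCNK3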
KCNK9 inh – inhibitors of human KCNK9 two-pore domain potassium channel; Q9NPC2; HEK293 KCNK9, FluxOR thallium flux fluorescence; hits give low values; B-score at 10 µM; actives 1.2% (n = 310,000);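 active = ratio B-score over 3 SD below the library mean, with starting fluorescence within 5 SD of its mean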;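 also: negative B-score means less thallium flux so channel inhibition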
KCC2 mod – modulates chloride dependent transport by human KCC2; Q9H2X9; KCC2 cells, thallium flux FluoZin-2 fluorescence; B-score of Tl+ flux slope (higher = more flux/activation; lower = inhibition) at 10 µM; actives 2.2% (n = 190,000);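 active = thallium flux slope and its plate-corrected score both differing from the plate sample mean at a set confidence after two filtering rounds, in either direction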;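 also: slope of fluorescence scaled to starting intensity during 10 to 20 s after thallium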
KCNQ1 block – inhibitors of human KCNQ1 potassium channel; CHO-K1 KCNQ1, FluxOR thallium flux fluorescence; hits give high values; B-score at 10 µM; P51787; actives 1.3% (n = 310,000);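 active = compounds whose thallium flux B-score, printed positive for inhibition, exceeds three library SD while starting fluorescence stays within three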;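 also: channel opened by potassium depolarization with thallium stimulus after 20 min compound exposure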
Target sequence (P51787 whole entry, looked up): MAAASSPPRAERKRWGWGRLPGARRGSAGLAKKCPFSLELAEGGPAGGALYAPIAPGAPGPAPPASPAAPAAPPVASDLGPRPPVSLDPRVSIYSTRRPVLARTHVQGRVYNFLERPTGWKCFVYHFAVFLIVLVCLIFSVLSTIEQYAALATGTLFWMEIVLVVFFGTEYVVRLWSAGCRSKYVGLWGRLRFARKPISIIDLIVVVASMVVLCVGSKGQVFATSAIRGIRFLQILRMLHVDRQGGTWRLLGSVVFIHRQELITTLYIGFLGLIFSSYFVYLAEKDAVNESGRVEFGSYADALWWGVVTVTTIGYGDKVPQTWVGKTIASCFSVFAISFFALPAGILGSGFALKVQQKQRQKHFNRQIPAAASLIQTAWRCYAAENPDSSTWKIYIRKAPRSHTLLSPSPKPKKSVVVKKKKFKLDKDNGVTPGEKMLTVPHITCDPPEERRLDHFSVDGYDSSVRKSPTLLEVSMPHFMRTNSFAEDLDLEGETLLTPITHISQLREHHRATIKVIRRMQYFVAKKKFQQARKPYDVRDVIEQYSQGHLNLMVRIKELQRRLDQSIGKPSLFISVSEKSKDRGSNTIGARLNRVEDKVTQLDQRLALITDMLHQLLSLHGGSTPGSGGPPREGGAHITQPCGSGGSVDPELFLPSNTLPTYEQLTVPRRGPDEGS
hERG protect – shields human hERG channel from block by proarrhythmic agents | Q12809 | CHO-hERG, FluxOR thallium flux, dofetilide IC70 present | activation (rescue from dofetilide block), less the hit threshold, % at 10 µM | actives 0.51% (n = 310,000);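 active = activation above the mean of controls blocked by dofetilide plus 5 SD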;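 also: thallium influx through hERG after potassium depolarization seen as dye fluorescence rise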
KCNQ1 act – potentiates or activates the human KCNQ1 potassium channel; actives 0.35% (n = 310,000); CHO-K1 KCNQ1, thallium flux FluxOR fluorescence; hits give high values; B-score at 10 µM; P51787;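 active = fluorescence ratio B-score, a plate-corrected score, at least three library SD, with initial intensity B-score within 5 SD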
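Test system: CHO-K1 cells stably expressing KCNQ1 / Medium: assay buffer / Also added: depolarizing K+/Tl+ stimulus, K2SO4 and Tl2SO4 each 12.5 mM in 5x stock / Incubation: 90 min dye loading and 20 min compound exposure, both at room temperature / Signal: thallium influx via FluxOR fluorescence, kinetic imaging / Evaluation: B score of baseline-normalized fluorescence ratio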
KCNK9 block conf – human KCNK9 inhibitor confirmation | shares compounds with KCNK9 inh | HEK293 KCNK9 cells, FluxOR thallium flux fluorescence | inhibition, % at 10 µM | actives 43% (n = 4,900);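 active = thallium signal inhibited by more than 5 SD of the compound-free buffer control wells, on both duplicate plates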
Kir21 sel – mouse Kir2.1 off-target activity of KCNK9 modulators; shares compounds with KCNK9 inh; Kir2.1 cells, FluxOR thallium flux fluorescence; inhibition, % at 10 µM; actives 4% (n = 4,900); AID 492993;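 active = thallium signal drop more than 5 SD beyond the mean of the no-compound control wells, seen in both duplicate plates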;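 also: signal is fluorescence rise after thallium addition divided by baseline fluorescence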
HEK293 Tl ctr – non-induced cell nonspecific activity of KCNK9 modulators; inhibition, % at 10 µM; shares compounds with KCNK9 inh; AID 492997; actives 40% (n = 4,900); non-induced KCNK9-HEK293, FluxOR thallium flux;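 active = thallium signal drop beyond 5 SD of the untreated control mean, on both duplicate plates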
Large screens that a line does not name were inactive (follow-up assays come after a bar, where shown).

COc1ccc2nc(-n3c(O)c(C4=c5ccccc5=NC4=O)[nH]c3=S)sc2c1	none
CCN(C(=O)COc1cc(=O)n(C)c2ccccc12)c1cccc(Cl)c1	none | KCNK9 block conf inactive | Kir21 sel inactive | HEK293 Tl ctr inactive
Fc1ccc(N2N=C(c3cccs3)CC2c2ccccc2)cc1 (stereo not drawn)	KCNK9 inh -11 | KCNK9 block conf 50% | Kir21 sel inactive | HEK293 Tl ctr 45%
CSCCC(NC(=O)c1ccccc1Cl)C(=O)N(C)Cc1cccs1 (stereo not drawn)	none (no result: KCC2 mod)
Cc1ccc2nc(-c3ccccc3)c(CN3CCN(c4ccccc4F)CC3)n2c1	none | KCNK9 block conf inactive | Kir21 sel inactive | HEK293 Tl ctr inactive
C(#Cc1ccccc1)CN1CCN(c2ccccn2)CC1	none (no result: KCC2 mod) | KCNK9 block conf inactive | Kir21 sel inactive | HEK293 Tl ctr inactive
CC1CCN(S(=O)(=O)c2ccc(C(=O)Nc3ccccn3)cc2)CC1	none (no result: KCC2 mod)
COc1ccc(C(=O)Nn2c(SCc3ccc([N+](=O)[O-])cc3)nc3ccccc3c2=O)cc1	KCNK9 inh -11 | KCNK9 block conf 56% | Kir21 sel inactive | HEK293 Tl ctr 32%
O=c1cc(N2CCCCC2)c(-c2ccccc2)nn1Cc1ccc(F)cc1	KCNK9 inh -11.8 (no result: KCC2 mod) | KCNK9 block conf 60.5% | Kir21 sel inactive | HEK293 Tl ctr 36.5%
O=c1c(C/C=C/c2ccccc2)c(O)ccn1CCc1c[nH]c2ccccc12	none | KCNK9 block conf inactive | Kir21 sel inactive | HEK293 Tl ctr inactive
COCC1CCN(Cc2nc(COc3ccccc3)no2)C1 (stereo not drawn)	none
Cc1ccc(-n2c([C@@H]3C[C@H]3c3ccccc3)n[nH]c2=S)cc1	none
CCSc1ccccc1C(=O)Nc1ccc([N+](=O)[O-])cc1OC	none
COc1cc(S(=O)(=O)N2CCn3cccc3C2C)ccc1NC(C)=O (stereo not drawn)	none (no result: KCNK9 inh, KCC2 mod, KCNQ1 block, hERG protect, KCNQ1 act)
Cc1c(-c2n[nH]c(=S)n2-c2ccc(C(F)(F)F)cc2)nnn1-c1ccccc1	none
O=[N+]([O-])c1ccc(CN2CCN(c3ccccc3)CC2)o1	none (no result: KCC2 mod)
Cc1ccc(NC(=O)COC(=O)c2csc3c2CCC(C)C3)cc1S(=O)(=O)N1CCCCC1 (stereo not drawn)	KCNK9 inh -9.22 | KCNK9 block conf 31.5% | Kir21 sel inactive | HEK293 Tl ctr inactive
CCN(CC)c1nc(C(N)=O)cc(-c2ccccc2)n1	KCNK9 inh -8.53 | KCNK9 block conf inactive | Kir21 sel inactive | HEK293 Tl ctr inactive
O=C(Nn1c(SCc2ccc(F)cc2)nc2ccsc2c1=O)c1ccccc1	KCNK9 inh -11 | KCNK9 block conf 74% | Kir21 sel inactive | HEK293 Tl ctr 46%
N#C/C(=N\Nc1cccc(Cl)c1)C(=O)c1ccccc1	none
CC(=O)c1sc(-c2ccccc2)cc1NS(=O)(=O)c1ccccc1	none
COc1ccc(CCNC(=O)c2cc(-c3ccccc3)c(N3CCOCC3)s2)c(OC)c1OC	none (no result: KCC2 mod) | KCNK9 block conf inactive | Kir21 sel inactive | HEK293 Tl ctr inactive
O=C(COC(=O)c1c2c(nc3ccccc13)CCCCC2)c1ccc(Cl)s1	KCNK9 inh -13 | KCNK9 block conf 46% | Kir21 sel inactive | HEK293 Tl ctr inactive
CCN(CC)C(=O)COc1c(-c2ccco2)oc2ccccc2c1=O	none (no result: KCC2 mod)
CCN(c1ccccc1)S(=O)(=O)c1ccc(OC)c(NC(=O)c2cc(F)c(F)c(F)c2F)c1	none (no result: KCNK9 inh, KCC2 mod, KCNQ1 block, hERG protect, KCNQ1 act)
COc1ccc(/C=C/C(=O)c2ccccc2)cc1COc1ccccc1F	KCNK3 inh -11.6, KCNK9 inh -11.6 | KCNK9 block conf 50.0% | Kir21 sel inactive | HEK293 Tl ctr 32.0%
Cc1ccccc1NC(=O)CCc1nnc2ccc(N3CCC4(CC3)OCCO4)nn12	none (no result: KCC2 mod)
CCOC(=O)/C(=N/Nc1ccccc1OC)N1CCCc2ccccc21	none | KCNK9 block conf inactive | Kir21 sel inactive | HEK293 Tl ctr inactive
O=C(CCSCc1ccccc1Cl)NCc1cccs1	hERG protect 5.0 | KCNK9 block conf inactive | Kir21 sel inactive | HEK293 Tl ctr inactive
Cc1ccc(-c2ccc(SCC(=O)N3CCCc4ccccc43)nn2)cc1	none (no result: KCNK3 inh) | KCNK9 block conf inactive | Kir21 sel inactive | HEK293 Tl ctr inactive
Cc1ccc(S(=O)(=O)N2CCCCC2CCNC(=O)C(=O)NCc2ccccc2)cc1 (stereo not drawn)	none (no result: KCC2 mod)
O=C(NN1C(=O)c2ccccc2C1=O)C1C2CCCCC21 (stereo not drawn)	none | KCNK9 block conf inactive | Kir21 sel inactive | HEK293 Tl ctr inactive
C/C(N)=C(/C#N)C(=O)COC(=O)C1CCN(S(=O)(=O)c2cccs2)CC1	none (no result: KCNK9 inh, KCC2 mod, KCNQ1 block, hERG protect, KCNQ1 act)
CC(/C=C1\SC(=S)N(NC(=O)c2ccccc2C)C1=O)=C\c1ccccc1	none
CCCCCCn1c(N2CCN(c3ccccc3)CC2)nc2c1c(=O)n(C)c(=O)n2C	KCNK9 inh -8.53 (no result: KCC2 mod) | KCNK9 block conf 43.0% | Kir21 sel inactive | HEK293 Tl ctr 40.0%
COc1cc(C2NC(=O)NC(C)=C2C(=O)OCc2ccccc2)ccc1O (stereo not drawn)	none (no result: KCC2 mod)
Cc1c(N=N/C(C(=O)Nc2ccccc2)=C(/O)c2ccccc2)c(=O)n(-c2ccccc2)n1C	KCNK9 inh -9.1, KCNQ1 block 9 | KCNK9 block conf inactive | Kir21 sel inactive | HEK293 Tl ctr 45.5%
CCOC(=O)CNC(=O)C12CC3CC(C1)CC(c1ccc(C)cc1)(C3)C2	none | KCNK9 block conf inactive | Kir21 sel inactive | HEK293 Tl ctr inactive
COc1ccc(C(=O)Nn2c(SCC(=O)c3ccccc3)nc3ccccc3c2=O)cc1	none
Cc1ccc(-c2cc(-c3ccccc3Cl)c(C#N)c(N)n2)o1	none
CCC(=O)OCCNc1cc(Sc2nc3ccccc3[nH]2)c2nonc2c1[N+](=O)[O-]	none (no result: KCNK9 inh, KCNQ1 block, hERG protect, KCNQ1 act)
CCOC(=O)c1oc2ccccc2c1COC(=O)C(C)NC(=O)c1ccco1 (stereo not drawn)	none (no result: KCNK9 inh, KCC2 mod, KCNQ1 block, hERG protect, KCNQ1 act)
Cc1ccc(Cn2cc(SCC(=O)Nc3nccs3)c3ccccc32)cc1	none | KCNK9 block conf inactive | Kir21 sel inactive | HEK293 Tl ctr inactive
COc1ccc(NC(=O)c2oc3ccccc3c2CSC)cc1S(=O)(=O)N1CCOCC1	none (no result: KCNK9 inh, KCC2 mod, KCNQ1 block, hERG protect, KCNQ1 act)

Screens deposited in PubChem BioAssay by several laboratories.
